Assay [1] has as its target p110α (Homo sapiens, UniProt P42336, E545K). The assay can be described thus: Western blot of p110α degradation in MCF7 cells. It counts as cell-based. The conditions noted are these: pretreatment before WJ112-14. An outline of the steps:
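MCF7 cells (p110α E545K) were exposed to test compound for 6 h, or 6 h and 24 h in some runs. Integrated PI3Kα western blot signals were normalised to α-tubulin and DMSO. SD came from biological triplicates at selected concentrations. Mechanistic runs used pretreatment with bortezomib, MLN4924 or TAK-243, a glutarimide-methylated CRBN-binding-dead analogue, and washout to follow p110α recovery.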
For orientation: A western blot detects proteins with antibodies after separation by electrophoresis.

For assay [2], the system named is p110α. The assay can be described thus: Western blot of p110α degradation in a panel of cell lines. The note with it: MCF7 and T47D cell lines. In kind it is cell-based.

Chain of p110α (Homo sapiens, UniProt P42336, E545K) (P42336 whole entry E545K): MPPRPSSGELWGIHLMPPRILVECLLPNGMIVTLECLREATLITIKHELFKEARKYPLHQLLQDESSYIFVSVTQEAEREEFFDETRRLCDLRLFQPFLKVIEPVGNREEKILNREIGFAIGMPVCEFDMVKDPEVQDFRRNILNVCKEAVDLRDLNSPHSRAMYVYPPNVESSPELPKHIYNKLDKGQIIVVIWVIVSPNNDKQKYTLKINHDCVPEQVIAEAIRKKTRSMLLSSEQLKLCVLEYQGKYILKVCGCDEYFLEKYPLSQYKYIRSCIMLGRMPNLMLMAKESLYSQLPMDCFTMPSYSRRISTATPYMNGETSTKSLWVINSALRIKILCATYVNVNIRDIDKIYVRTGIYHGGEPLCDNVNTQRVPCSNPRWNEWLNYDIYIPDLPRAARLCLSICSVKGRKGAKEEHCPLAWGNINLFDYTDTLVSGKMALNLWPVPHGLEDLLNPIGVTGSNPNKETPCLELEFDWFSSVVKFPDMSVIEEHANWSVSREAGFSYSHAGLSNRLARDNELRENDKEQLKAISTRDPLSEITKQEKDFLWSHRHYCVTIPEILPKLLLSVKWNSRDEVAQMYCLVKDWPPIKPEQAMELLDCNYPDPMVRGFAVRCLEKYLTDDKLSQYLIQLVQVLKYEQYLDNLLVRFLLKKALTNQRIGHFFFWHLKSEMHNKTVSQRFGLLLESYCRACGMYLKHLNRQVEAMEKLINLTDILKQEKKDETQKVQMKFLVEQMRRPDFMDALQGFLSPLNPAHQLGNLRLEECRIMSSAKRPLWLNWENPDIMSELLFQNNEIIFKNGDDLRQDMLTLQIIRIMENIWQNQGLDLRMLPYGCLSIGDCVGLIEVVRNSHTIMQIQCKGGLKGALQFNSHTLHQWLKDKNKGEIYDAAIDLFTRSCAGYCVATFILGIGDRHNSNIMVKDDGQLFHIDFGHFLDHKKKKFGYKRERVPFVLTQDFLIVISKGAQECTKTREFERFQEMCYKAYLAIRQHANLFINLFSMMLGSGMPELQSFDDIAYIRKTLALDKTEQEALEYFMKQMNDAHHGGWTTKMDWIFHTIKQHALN
Chain of p110α (Homo sapiens, UniProt P42336, E545K) (P27986 whole entry partner): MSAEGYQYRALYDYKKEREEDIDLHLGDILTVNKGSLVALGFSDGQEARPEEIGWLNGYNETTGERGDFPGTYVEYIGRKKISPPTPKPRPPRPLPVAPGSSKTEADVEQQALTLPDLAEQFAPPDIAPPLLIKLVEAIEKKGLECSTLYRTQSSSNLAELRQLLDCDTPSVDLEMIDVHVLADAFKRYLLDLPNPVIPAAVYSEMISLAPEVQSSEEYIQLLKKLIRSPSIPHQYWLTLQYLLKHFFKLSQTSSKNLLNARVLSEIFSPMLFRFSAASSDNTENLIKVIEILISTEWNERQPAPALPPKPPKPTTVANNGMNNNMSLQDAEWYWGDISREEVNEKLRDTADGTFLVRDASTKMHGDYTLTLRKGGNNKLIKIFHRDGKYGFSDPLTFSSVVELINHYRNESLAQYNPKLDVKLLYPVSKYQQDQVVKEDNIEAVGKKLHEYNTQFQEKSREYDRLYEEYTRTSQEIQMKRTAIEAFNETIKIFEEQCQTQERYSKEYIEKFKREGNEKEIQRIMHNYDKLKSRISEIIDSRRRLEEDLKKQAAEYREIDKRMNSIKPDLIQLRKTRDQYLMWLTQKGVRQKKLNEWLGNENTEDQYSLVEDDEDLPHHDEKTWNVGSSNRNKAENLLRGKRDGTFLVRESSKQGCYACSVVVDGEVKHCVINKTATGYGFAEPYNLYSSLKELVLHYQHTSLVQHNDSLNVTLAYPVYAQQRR

In the case of `NS(=O)(=O)OC[C@@H]1C[C@@H](n2ccc3c(N[C@H]4CCc5ccccc54)ncnc32)C[C@@H]1O` [MLN4924], the “rescue of p110α from WJ112-14 degradation by pretreatment” value (shortened to “rescue”) in assay [1] is “full rescue of p110α”.

For the compound `NS(=O)(=O)OC[C@H]1C[C@@H](Nc2ccnc3cc(-c4cccc(SC(F)(F)F)c4)nn23)[C@H](O)[C@@H]1O` [TAK-243], in assay [1], the “rescue” value was “full rescue of p110α”.

For `CC(C)C[C@H](NC(=O)[C@H](Cc1ccccc1)NC(=O)c1cnccn1)B(O)O` [bortezomib], the “rescue” value in assay [1] is listed as “full rescue of p110α”.

For `Nc1cccc2c1C(=O)N(C1CCC(=O)NC1=O)C2=O` (centres unmarked) [pomalidomide], the “rescue” value in assay [1] was “rescue of p110α”.

With `Cc1nc(-c2cn3c(n2)-c2ccc(-c4cnn(C(C)(C)C(N)=O)c4)cc2OCC3)n(C(C)C)n1` [taselisib], in assay [2], the p110α degradation result is “inactive”.

The values are drawn from publication PMC10763047 (Chemical Science, 2023).
